Measurements published in ChEMBL document CHEMBL2331151 (Bioorg Med Chem, 2013).
Each block holds one compound with its values, some of them ahead of it.

How the values were obtained:
[1] = AUC (0 to 24 hrs) in Sprague-Dawley rat at 5 mg/kg, po; type: ADME, organism-based; design: time < 24 hr, dose 5 mg/kg, route oral; conditions: plasma
Procedure, shortened: (§1)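 Compound given as a suspension by oral gavage to Sprague–Dawley rats as a single dose (5 mg/kg in the single-dose comparison; doses from 0.1–100 mg/kg in the dose-dependence study).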

[2] = Oral bioavailability in Sprague-Dawley rat at 5 mg/kg; type: ADME, organism-based; conditions: in vivo
[3] = Half life in Sprague-Dawley rat at 5 mg/kg; type: ADME, organism-based; design: dose 5 mg/kg; conditions: in vivo
[4] = system: Liver microsomes; test: Drug metabolism in rat liver microsomes in presence of S9 fractions; type: ADME, Microsome
Procedure, shortened: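 Compound incubated with the S-9 fraction of rat liver microsomes to measure in vitro clearance. Primary metabolites formed during the incubation were identified.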

[5] = Cmax in Sprague-Dawley rat at 5 mg/kg, po; type: ADME, organism-based; design: dose 5 mg/kg, route oral; conditions: in vivo; procedure, shortened: as §1
[6] = Cmax in Sprague-Dawley rat at 0.3 mg/kg, po; type: ADME, organism-based; design: dose 0.3 mg/kg, route oral; conditions: in vivo; procedure, shortened: as §1
[7] = AUC (0 to 24 hrs) in Sprague-Dawley rat at 0.3 mg/kg, po; type: ADME, organism-based; design: time < 24 hr, dose 0.3 mg/kg, route oral; conditions: plasma; procedure, shortened: as §1
[8] = AUC (0 to 24 hrs) in Sprague-Dawley rat at 2 mg/kg, po; type: ADME, organism-based; design: time < 24 hr, dose 2 mg/kg, route oral; conditions: plasma; procedure, shortened: as §1
[9] = AUC (0 to 24 hrs) in Sprague-Dawley rat at 100 mg/kg, po; type: ADME, organism-based; design: time < 24 hr, dose 100 mg/kg, route oral; conditions: plasma; procedure, shortened: as §1
[10] = AUC (0 to 24 hrs) in Sprague-Dawley rat at 30 mg/kg, po; type: ADME, organism-based; design: time < 24 hr, dose 30 mg/kg, route oral; conditions: plasma; procedure, shortened: as §1
[11] = AUC (0 to 24 hrs) in Sprague-Dawley rat at 1 mg/kg, po; type: ADME, organism-based; design: time < 24 hr, dose 1 mg/kg, route oral; conditions: plasma; procedure, shortened: as §1
[12] = Cmax in Sprague-Dawley rat at 30 mg/kg, po; type: ADME, organism-based; design: dose 30 mg/kg, route oral; conditions: in vivo; procedure, shortened: as §1
[13] = Cmax in Sprague-Dawley rat at 100 mg/kg, po; type: ADME, organism-based; design: dose 100 mg/kg, route oral; conditions: in vivo; procedure, shortened: as §1
[14] = Cmax in Sprague-Dawley rat at 0.1 mg/kg, po; type: ADME, organism-based; design: dose 0.1 mg/kg, route oral; conditions: in vivo; procedure, shortened: as §1
[15] = Cmax in Sprague-Dawley rat at 2 mg/kg, po; type: ADME, organism-based; design: dose 2 mg/kg, route oral; conditions: in vivo; procedure, shortened: as §1
[16] = Cmax in Sprague-Dawley rat at 1 mg/kg, po; type: ADME, organism-based; design: dose 1 mg/kg, route oral; conditions: in vivo; procedure, shortened: as §1
[17] = AUC (0 to 24 hrs) in Sprague-Dawley rat at 0.1 mg/kg, po; type: ADME, organism-based; design: time < 24 hr, dose 0.1 mg/kg, route oral; conditions: plasma; procedure, shortened: as §1

Structure (SMILES): O=S(=O)(Nc1ccc(Oc2cnc3ccccc3c2)c(Cl)c1)c1ccc(Cl)cc1Cl
AUC(0-t) at 24 h [1]: 105 µM·h
Cmax [5]: 11 µM

Structure (SMILES): O=S(=O)(Nc1ccc(Oc2cnc3ccccc3c2)c(F)c1)c1ccc(Cl)cc1Cl
AUC(0-t) at 24 h [1]: 82 µM·h
Cmax [5]: 4.8 µM

Structure (SMILES): O=S(=O)(Nc1cc(Cl)c(Oc2cnc3ccccc3c2)c(Cl)c1)c1ccc(C(F)(F)F)cc1Cl
AUC(0-t) at 24 h [1]: 112 µM·h
Cmax [5]: 8.5 µM

Structure (SMILES): CC(=O)c1cc(NS(=O)(=O)c2ccc(Cl)cc2Cl)ccc1Oc1cnc2ccccc2c1
AUC(0-t) at 24 h [1]: 3.4 µM·h
Cmax [5]: 0.92 µM

Structure (SMILES): O=S(=O)(Nc1cc(Cl)c(Oc2cnc3ccccc3c2)c(Cl)c1)c1ccc(Cl)cc1Cl [INT131]
AUC(0-t) at 24 h [1]: 30 µM·h
Cmax [6]: 130 nM
AUC(0-t) at 24 h [7]: 2.6 µM·h
AUC(0-t) at 24 h [8]: 8.3 µM·h
AUC(0-t) at 24 h [9]: 100 µM·h
AUC(0-t) at 24 h [10]: 71 µM·h
AUC(0-t) at 24 h [11]: 5.1 µM·h
Cmax [12]: 4.3 µM
Cmax [13]: 6.1 µM
Cmax [14]: 80 nM
Cmax [5]: 1.1 µM
Cmax [15]: 660 nM
Cmax [16]: 390 nM
AUC(0-t) at 24 h [17]: 1.1 µM·h

Other lines, results leading:

AUC(0-t) at 24 h [1]: 4.8 µM·h
Structure (SMILES): O=S(=O)(Nc1cc(Cl)c(Oc2cncc(Cl)c2)c(Cl)c1)c1ccc(Cl)cc1Cl

AUC(0-t) at 24 h [1]: 1.6 µM·h
bioavailability [2]: 8%
half-life [3]: 40 min
Drug metabolism [4]: Active
Structure (SMILES): CCNC(=O)c1cc(NS(=O)(=O)c2cc(C)c(Cl)cc2Cl)ccc1Oc1cncc(Cl)c1

AUC(0-t) at 24 h [1]: 31 µM·h
Structure (SMILES): N#Cc1cc(NS(=O)(=O)c2ccc(Cl)cc2Cl)ccc1Oc1cncc(Cl)c1
